In ChEMBL document CHEMBL1129648, “Synthesis and selective coronary vasodilatory activity of 3,4-dihydro-2,2-bis(methoxymethyl)-2H-1-benzopyran-3-ol derivatives: novel potassium channel openers” (J Med Chem, 1996):

System: Canis familiaris
Test: Dose causing a 50% increase of coronary blood flow in anesthetized dogs relative to the flow increase caused by injection of 1 microg of nifedipine (100%) after intracoronary administration.
Assay type: functional, Canis lupus familiaris, Coronary artery
How it was run: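 Anesthetized dogs; compound dissolved in 30% DMF, diluted with saline, injected into the coronary artery. Perfusion pressure and systemic blood pressure measured by pressure transducers.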

Question: With `COCC1(COC)Oc2ccc(C#N)cc2[C@@H](NC(=O)c2cccnc2)[C@@H]1O` as the molecule, how does the ED50 read?
Answer: Its ED50 is 14 µg.

Question: Which ED50 does the source give for `COCC1(COC)Oc2ccc(C#N)cc2[C@@H](Oc2ccc(=O)n(C)n2)[C@@H]1O` here?
Answer: Its ED50 is 6.4 µg.

Question: Which ED50 does the source give for `COCC1(COC)Oc2ccc(C#N)cc2[C@@H](Nc2ccc(=O)n(C(C)C)n2)[C@@H]1O` here?
Answer: The ED50 was 1.3 µg.

Question: With `COCC1(COC)Oc2ccc(C#N)cc2[C@@H](Nc2ccc(O)nn2)[C@@H]1O` as the molecule, how does the ED50 read?
Answer: The ED50 was 6.2 µg.

Question: For `CCn1nc(N[C@@H]2c3cc(C#N)ccc3OC(COC)(COC)[C@H]2O)ccc1=O`, which ED50 is on record?
Answer: Its ED50 is 0.57 µg.

Question: With `COCC1(COC)Oc2ccc(Br)cc2[C@@H](N=C(NC#N)c2cccnc2)[C@@H]1O` as the molecule, how does the ED50 read?
Answer: Its ED50 is 20 µg.

Question: Which ED50 does the source give for `CC1(C)Oc2ccc(C#N)cc2[C@@H](N=C(NC#N)c2cccnc2)[C@@H]1O` here?
Answer: The ED50 was 1.3 µg.

Question: Which ED50 does the source give for `COCC1(COC)Oc2ccc(C#N)cc2[C@@H](Nc2ccc(=O)n(CC(F)(F)F)n2)[C@@H]1O` here?
Answer: The ED50 was 6.4 µg.

Question: With `CCCCCCCn1nc(N[C@@H]2c3cc(C#N)ccc3OC(COC)(COC)[C@H]2O)ccc1=O` as the molecule, how does the ED50 read?
Answer: Its ED50 is 13 µg.

Question: Which ED50 does the source give for `COCC1(COC)Oc2ccc(C#N)cc2[C@@H](Nc2ccc(=O)n(CCF)n2)[C@@H]1O` here?
Answer: The ED50 was 1.8 µg.

Question: Which ED50 does the source give for `COCC1(COC)Oc2ccc(C#N)cc2[C@@H](Nc2ccc(=O)n(CC#N)n2)[C@@H]1O` here?
Answer: The ED50 was 5 µg.

Question: With `COCC1(COC)Oc2ccc(C#N)cc2[C@@H](N=C(NC#N)c2ccccc2)[C@@H]1O` as the molecule, how does the ED50 read?
Answer: Its ED50 is 5.4 µg.

Question: For `COCC1(COC)Oc2ccc(C#N)cc2[C@@H](Nc2ccc(=S)n(C)n2)[C@@H]1O`, which ED50 is on record?
Answer: The ED50 was 24 µg.

Question: With `COCC1(COC)Oc2ccc(C#N)cc2[C@@H](Nc2ccc(=O)n(-c3ccc([N+](=O)[O-])cc3)n2)[C@@H]1O` as the molecule, how does the ED50 read?
Answer: The ED50 was greater than 30 µg.

Question: Which ED50 does the source give for `COCC1(C)Oc2ccc(C#N)cc2[C@@H](N=C(NC#N)c2cccnc2)[C@@H]1O` (stereo partly drawn) here?
Answer: The ED50 was 17 µg.

Question: For `COCC1(COC)Oc2ccc(C#N)cc2[C@@H](N=C(NC#N)c2cccnc2)[C@@H]1O`, which ED50 is on record?
Answer: Its ED50 is 14 µg.

Question: Which ED50 does the source give for `COCC1(COC)Oc2ccc(C#N)cc2[C@@H](Nc2ccc(=O)n(CCSC)n2)[C@@H]1O` here?
Answer: Its ED50 is 3.3 µg.

Question: With `CCCn1nc(N[C@@H]2c3cc(C#N)ccc3OC(COC)(COC)[C@H]2O)ccc1=O` as the molecule, how does the ED50 read?
Answer: The ED50 was 1.5 µg.

Question: Which ED50 does the source give for `CCOCC1(COCC)Oc2ccc(C#N)cc2[C@@H](N=C(NC#N)c2cccnc2)[C@@H]1O` here?
Answer: The ED50 was greater than 30 µg.

Question: For `COCC1(COC)Oc2ccc(C#N)cc2[C@@H](Nc2ccc(=O)n(CC(=O)O)n2)[C@@H]1O`, which ED50 is on record?
Answer: Its ED50 is greater than 30 µg.

Question: For `COCC1(COC)Oc2ccc(C#N)cc2[C@@H](Nc2ccc(=O)n(CC[N+](=O)[O-])n2)[C@@H]1O`, which ED50 is on record?
Answer: The ED50 was 1.6 µg.

Question: Which ED50 does the source give for `COCC1(COC)Oc2ccc(C#N)cc2[C@@H](Nc2ccc(=O)n(Cc3ccccc3)n2)[C@@H]1O` here?
Answer: The ED50 was 28 µg.

Question: Which ED50 does the source give for `COCC1(COC)Oc2ccc(Br)cc2[C@@H](Nc2ccc(=O)n(C)n2)[C@@H]1O` here?
Answer: The ED50 was 2.3 µg.

Question: For `COCC1(COC)Oc2ccc([N+](=O)[O-])cc2[C@@H](N=C(NC#N)c2cccnc2)[C@@H]1O`, which ED50 is on record?
Answer: The ED50 was 4.4 µg.

Question: Which ED50 does the source give for `COCCn1nc(N[C@@H]2c3cc(C#N)ccc3OC(COC)(COC)[C@H]2O)ccc1=O` here?
Answer: Its ED50 is 4.1 µg.

Question: Which ED50 does the source give for `COCC1(COC)Oc2ccc(C#N)cc2[C@@H](Nc2ccc(=O)n(CCC(=O)OC)n2)[C@@H]1O` here?
Answer: The ED50 was 2.3 µg.

Question: For `C=CCn1nc(N[C@@H]2c3cc(C#N)ccc3OC(COC)(COC)[C@H]2O)ccc1=O`, which ED50 is on record?
Answer: Its ED50 is 1.2 µg.

Question: For `N#CNC(=N[C@@H]1c2cc(C#N)ccc2OC2(COCOC2)[C@H]1O)c1cccnc1`, which ED50 is on record?
Answer: The ED50 was greater than 30 µg.

Question: With `COCC1(COC)Oc2ccc([N+](=O)[O-])cc2[C@@H](Nc2ccc(=O)n(C)n2)[C@@H]1O` as the molecule, how does the ED50 read?
Answer: Its ED50 is 1.1 µg.

Question: With `COCC1(COC)Oc2ccc(C#N)cc2[C@@H](NC(=O)Nc2ccccc2)[C@@H]1O` as the molecule, how does the ED50 read?
Answer: The ED50 was greater than 30 µg.

Question: With `COCC1(COC)Oc2ccc(C#N)cc2[C@@H](Nc2ccc(=O)n(C)n2)[C@@H]1O` as the molecule, how does the ED50 read?
Answer: The ED50 was 0.58 µg.

Question: For `CC1(COc2ccccc2)Oc2ccc(C#N)cc2[C@@H](N=C(NC#N)c2cccnc2)[C@@H]1O` (stereo partly drawn), which ED50 is on record?
Answer: The ED50 was greater than 30 µg.

Question: Which ED50 does the source give for `COCC1(COC)Oc2ccc(C#N)cc2[C@@H](Nc2ccc(=O)n(CC(=O)OC)n2)[C@@H]1O` here?
Answer: The ED50 was 17 µg.

Question: For `CCCC1(C)Oc2ccc(C#N)cc2[C@@H](N=C(NC#N)c2cccnc2)[C@@H]1O` (stereo partly drawn), which ED50 is on record?
Answer: Its ED50 is 20 µg.

Question: Which ED50 does the source give for `COCC1(COC)Oc2ccc(C#N)cc2[C@@H](N=C(NC#N)Nc2ccccc2)[C@@H]1O` here?
Answer: Its ED50 is greater than 30 µg.

Question: With `COCC1(COC)Oc2ccc(C#N)cc2[C@@H](N=C(C)NC#N)[C@@H]1O` as the molecule, how does the ED50 read?
Answer: The ED50 was 6 µg.

Question: Which ED50 does the source give for `COCC1(COC)Oc2ccc(C#N)cc2[C@@H](Nc2ccc(=O)n(CC3CC3)n2)[C@@H]1O` here?
Answer: The ED50 was 1.5 µg.

Species: Sus scrofa
Test: Vasorelaxant effect on KCl-Induced contraction of porcine coronary artery
Assay type: functional

Question: Which IC50 does the source give for `COC(=O)C1=C(C)NC(C)=C(C(=O)OC)C1c1ccccc1[N+](=O)[O-]` [NIFEDIPINE] here?
Answer: Its IC50 is 3.6 nM.

Question: With `O=C(NCCO[N+](=O)[O-])c1cccnc1` [NICORANDIL] as the molecule, how does the IC50 read?
Answer: The IC50 was 3200 nM.

Question: Which IC50 does the source give for `CC1(C)Oc2ccc(C#N)cc2[C@@H](N2CCCC2=O)[C@@H]1O` [LEVCROMAKALIM] here?
Answer: The IC50 was 360 nM.

Species: Rattus norvegicus
Test: Vasorelaxant effect on KCl-Induced contraction of rat aorta
Assay type: functional
How it was run: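 Isolated strips in Krebs-Henseleit solution, 37 °C, gassed with 95% O2/5% CO2, under 1 g resting load; isometric tension recorded. Strips contracted with 30 or 40 mM KCl. Cumulative concentration-relaxation curves; mean IC50 taken as concentration giving 50% relaxation of the KCl-induced contraction.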

Question: For `COC(=O)C1=C(C)NC(C)=C(C(=O)OC)C1c1ccccc1[N+](=O)[O-]` [NIFEDIPINE], which IC50 is on record?
Answer: The IC50 was 3.6 nM.

Question: With `O=C(NCCO[N+](=O)[O-])c1cccnc1` [NICORANDIL] as the molecule, how does the IC50 read?
Answer: Its IC50 is 13000 nM.

Question: Which IC50 does the source give for `CC1(C)Oc2ccc(C#N)cc2[C@@H](N2CCCC2=O)[C@@H]1O` [LEVCROMAKALIM] here?
Answer: Its IC50 is 290 nM.

Question: With `COCC1(COC)Oc2ccc(C#N)cc2[C@@H](Nc2ccc(=O)n(C)n2)[C@@H]1O` as the molecule, how does the IC50 read?
Answer: Its IC50 is 300 nM.

System: not listed separately
Test: Vasorelaxant effect on KCl-Induced contraction of porcine coronary artery vs rat aorta
Assay type: functional
How it was run: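 Isolated porcine coronary artery and rat aortic strips in organ bath, Krebs-Henseleit solution, 37 °C, gassed 95% O2/5% CO2; isometric tension under 1 g resting load. Strips contracted with 30 or 40 mM KCl. Mean IC50 (50% relaxation of KCl-induced contraction) from concentration-relaxation curves in each tissue.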

Question: With `COC(=O)C1=C(C)NC(C)=C(C(=O)OC)C1c1ccccc1[N+](=O)[O-]` [NIFEDIPINE] as the molecule, how does the Ratio read?
Answer: Its Ratio is 1.

Question: For `CC1(C)Oc2ccc(C#N)cc2[C@@H](N2CCCC2=O)[C@@H]1O` [LEVCROMAKALIM], which Ratio is on record?
Answer: The Ratio was 0.81.

System: not listed separately
Test: Ratio of vasorelaxant effect on KCl-Induced contraction of rat aorta to that of porcine coronary artery
Assay type: functional

Question: With `O=C(NCCO[N+](=O)[O-])c1cccnc1` [NICORANDIL] as the molecule, how does the Ratio read?
Answer: The Ratio was 4.06.

Question: For `COCC1(COC)Oc2ccc(C#N)cc2[C@@H](Nc2ccc(=O)n(C)n2)[C@@H]1O`, which Ratio is on record?
Answer: Its Ratio is 2.73.
